Source: ChEMBL document CHEMBL3352171, “Synthesis and biological evaluation of andrographolide analogues as anti-cancer agents” (Eur J Med Chem, 2014)
Active and inactive are the calls of the source. No cut-off for these calls is given here.

How the values were obtained:
HEK293 [1] = assay: Cytotoxicity against HEK293 cells after 48 hrs by MTT assay; type: functional; conditions: Homo sapiens, HEK293, 48 h; read-out: LC50 (the source's name)
How it was run: (§1)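 Cells seeded at 10,000 per well and exposed to increasing compound concentrations for 48 h. After a PBS wash, MTT (2.5 mg/mL) was added for 6 h at 37 °C, then detergent (10% NP-40, 4 mM HCl), and absorbance was read at 570 nm. LC50 is the concentration causing 50% cell death. Values are means of three independent experiments.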

Vero = assay: Cytotoxicity against african green monkey Vero cells after 48 hrs by MTT assay; type: cell-based; conditions: chlorocebus sabaeus; how it was run: as §1
[2] = Retention time of the compound by HPLC method; type: physicochemical
MCF7 = assay: Cytotoxicity against human MCF7 cells after 48 hrs by MTT assay; type: functional; conditions: MCF7, 48 h, read-out: LC50 (the source's name); how it was run: as §1
[3] = Cytotoxicity against human MCF10A cells after 48 hrs by MTT assay; type: cell-based; conditions: mcf-10a; how it was run: as §1
HEK293 [4] = assay: Increase in caspase-3 expression in HEK293 cells at LC50 level after 48 hrs by immunocytochemistry; type: functional, cell-based; conditions: Homo sapiens
HEK293 [5] = assay: Increase in Bax expression in HEK293 cells at LC50 level after 48 hrs by Western blot method; type: functional, cell-based; conditions: Homo sapiens
HEK293 [6] = assay: Reduction in Bcl-xL expression in HEK293 cells at LC50 level after 48 hrs by Western blot method; type: functional, cell-based; conditions: Homo sapiens
HEK293 [7] = assay: Increase in PARP cleavage in HEK293 cells at LC50 level after 48 hrs by Western blot method; type: functional, cell-based; conditions: Homo sapiens
HEK293 [8] = assay: Increase in p53 expression in HEK293 cells at LC50 level after 48 hrs by Western blot method; type: functional, cell-based; conditions: Homo sapiens
HEK293 [9] = assay: Reduction in NFkappaB expression in HEK293 cells at LC50 level after 48 hrs by Western blot method; type: functional, cell-based; conditions: Homo sapiens
HEK293 [10] = assay: Increase in Bax expression in p53 deficient HEK293 cells at LC50 level after 48 hrs by Western blot method; type: functional, cell-based; conditions: Homo sapiens
HEK293 [11] = assay: Reduction in Bcl-xL expression in p53 deficient HEK293 cells at LC50 level after 48 hrs by Western blot method; type: functional, cell-based; conditions: Homo sapiens
HEK293 [12] = assay: Increase in PARP cleavage in p53 deficient HEK293 cells at LC50 level after 48 hrs by Western blot method; type: functional, cell-based; conditions: Homo sapiens
HEK293 [13] = assay: Increase in p53 expression in p53 deficient HEK293 cells at LC50 level after 48 hrs by Western blot method; type: functional, cell-based; conditions: Homo sapiens
HEK293 [14] = assay: Reduction in NFkappaB expression in p53 deficient HEK293 cells at LC50 level after 48 hrs by Western blot method; type: functional, cell-based; conditions: Homo sapiens

SMILES	CC50 (HEK293 [1])	LC50 (Vero)	Retention_time [2]	also measured
C=C1CC[C@@H]2[C@]3(C)COC(C)(C)O[C@@H]3CC[C@@]2(C)[C@@H]1C/C=C1/C(=O)OC[C@H]1OC(=O)CI	20 µM	48 µM	–	–
C[C@]1(CO)[C@H]2CC[C@]3(CO3)[C@@H](C/C=C3/C(=O)OC[C@H]3OC(=O)CBr)[C@]2(C)CC[C@H]1O	24 µM	32 µM	27.2 min	–
C=C1CC[C@@H]2[C@](C)(CO)[C@H](O)CC[C@@]2(C)[C@@H]1C/C=C1/C(=O)OC[C@H]1O [ANDROGRAPHOLIDE]	25 µM	< 40 µM	–	CC50 (MCF7): 16 µM; LC50 [3]: > 40 µM; Activity (HEK293 [4]): Active; Activity (HEK293 [5]): Active; Activity (HEK293 [6]): Active; Activity (HEK293 [7]): Active; Activity (HEK293 [8]): Active; Activity (HEK293 [9]): Active; Activity (HEK293 [10]): inactive; Activity (HEK293 [11]): inactive; Activity (HEK293 [12]): inactive; Activity (HEK293 [13]): inactive; Activity (HEK293 [14]): inactive
C[C@]1(CO)[C@H]2CC[C@]3(CO3)[C@@H](C/C=C3/C(=O)OC[C@H]3OC(=O)CCl)[C@]2(C)CC[C@H]1O	18 µM	43 µM	36.5 min	–
C[C@]1(CO)[C@H]2CC[C@@]3(CO3)[C@@H](C/C=C3/C(=O)OC[C@H]3OC(=O)CCl)[C@]2(C)CC[C@H]1O	31 µM	37 µM	37.1 min	–
C[C@]1(CO)[C@H]2CC[C@]3(CO3)[C@@H](C/C=C3/C(=O)OC[C@H]3OC(=O)CI)[C@]2(C)CC[C@H]1O	25 µM	42 µM	30.2 min	–
C=C1CC[C@@H]2[C@]3(C)COC(C)(C)O[C@@H]3CC[C@@]2(C)[C@@H]1C/C=C1/C(=O)OC[C@H]1OC(=O)CBr	17 µM	36 µM	–	–
